From ChEMBL document CHEMBL1134763, “Oxidation of N(omega)-hydroxyarginine analogues by NO-synthase: the simple, non amino acid N-butyl N'-hydroxyguanidine is almost as efficient an NO precursor as N(omega)-hydroxyarginine” (J Med Chem, 2001)

T1: Nitric oxide synthase, inducible (Mus musculus) (UniProt P29477)
T1 sequence (whole entry): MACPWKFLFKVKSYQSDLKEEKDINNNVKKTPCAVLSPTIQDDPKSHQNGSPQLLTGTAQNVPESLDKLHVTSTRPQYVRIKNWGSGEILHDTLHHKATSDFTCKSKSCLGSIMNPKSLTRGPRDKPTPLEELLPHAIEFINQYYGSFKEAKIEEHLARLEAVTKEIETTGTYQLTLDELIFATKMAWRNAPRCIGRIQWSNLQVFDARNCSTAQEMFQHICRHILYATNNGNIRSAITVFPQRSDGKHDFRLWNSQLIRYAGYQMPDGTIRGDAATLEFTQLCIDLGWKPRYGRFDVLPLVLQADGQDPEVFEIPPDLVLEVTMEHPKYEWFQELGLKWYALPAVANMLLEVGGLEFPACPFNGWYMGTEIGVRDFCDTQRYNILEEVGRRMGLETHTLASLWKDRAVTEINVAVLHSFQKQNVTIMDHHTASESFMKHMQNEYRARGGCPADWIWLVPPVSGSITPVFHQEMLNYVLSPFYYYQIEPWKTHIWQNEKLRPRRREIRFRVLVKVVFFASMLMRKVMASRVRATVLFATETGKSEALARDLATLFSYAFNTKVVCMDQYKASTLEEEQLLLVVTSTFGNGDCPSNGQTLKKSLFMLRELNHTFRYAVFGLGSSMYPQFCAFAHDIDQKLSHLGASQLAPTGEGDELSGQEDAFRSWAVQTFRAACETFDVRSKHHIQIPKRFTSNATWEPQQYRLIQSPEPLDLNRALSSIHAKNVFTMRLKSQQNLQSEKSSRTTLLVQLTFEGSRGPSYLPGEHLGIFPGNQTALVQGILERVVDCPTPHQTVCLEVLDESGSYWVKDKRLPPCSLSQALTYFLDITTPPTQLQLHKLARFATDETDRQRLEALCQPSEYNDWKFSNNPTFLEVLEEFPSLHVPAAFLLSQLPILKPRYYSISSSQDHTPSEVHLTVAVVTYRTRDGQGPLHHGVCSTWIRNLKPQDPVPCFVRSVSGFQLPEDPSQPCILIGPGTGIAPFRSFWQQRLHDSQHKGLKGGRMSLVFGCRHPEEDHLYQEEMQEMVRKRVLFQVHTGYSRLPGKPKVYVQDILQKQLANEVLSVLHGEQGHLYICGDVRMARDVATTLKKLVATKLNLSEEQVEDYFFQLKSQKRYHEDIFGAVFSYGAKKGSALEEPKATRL

T2: Nitric oxide synthase 3 (Homo sapiens) (UniProt P29474)
T2 sequence (whole entry): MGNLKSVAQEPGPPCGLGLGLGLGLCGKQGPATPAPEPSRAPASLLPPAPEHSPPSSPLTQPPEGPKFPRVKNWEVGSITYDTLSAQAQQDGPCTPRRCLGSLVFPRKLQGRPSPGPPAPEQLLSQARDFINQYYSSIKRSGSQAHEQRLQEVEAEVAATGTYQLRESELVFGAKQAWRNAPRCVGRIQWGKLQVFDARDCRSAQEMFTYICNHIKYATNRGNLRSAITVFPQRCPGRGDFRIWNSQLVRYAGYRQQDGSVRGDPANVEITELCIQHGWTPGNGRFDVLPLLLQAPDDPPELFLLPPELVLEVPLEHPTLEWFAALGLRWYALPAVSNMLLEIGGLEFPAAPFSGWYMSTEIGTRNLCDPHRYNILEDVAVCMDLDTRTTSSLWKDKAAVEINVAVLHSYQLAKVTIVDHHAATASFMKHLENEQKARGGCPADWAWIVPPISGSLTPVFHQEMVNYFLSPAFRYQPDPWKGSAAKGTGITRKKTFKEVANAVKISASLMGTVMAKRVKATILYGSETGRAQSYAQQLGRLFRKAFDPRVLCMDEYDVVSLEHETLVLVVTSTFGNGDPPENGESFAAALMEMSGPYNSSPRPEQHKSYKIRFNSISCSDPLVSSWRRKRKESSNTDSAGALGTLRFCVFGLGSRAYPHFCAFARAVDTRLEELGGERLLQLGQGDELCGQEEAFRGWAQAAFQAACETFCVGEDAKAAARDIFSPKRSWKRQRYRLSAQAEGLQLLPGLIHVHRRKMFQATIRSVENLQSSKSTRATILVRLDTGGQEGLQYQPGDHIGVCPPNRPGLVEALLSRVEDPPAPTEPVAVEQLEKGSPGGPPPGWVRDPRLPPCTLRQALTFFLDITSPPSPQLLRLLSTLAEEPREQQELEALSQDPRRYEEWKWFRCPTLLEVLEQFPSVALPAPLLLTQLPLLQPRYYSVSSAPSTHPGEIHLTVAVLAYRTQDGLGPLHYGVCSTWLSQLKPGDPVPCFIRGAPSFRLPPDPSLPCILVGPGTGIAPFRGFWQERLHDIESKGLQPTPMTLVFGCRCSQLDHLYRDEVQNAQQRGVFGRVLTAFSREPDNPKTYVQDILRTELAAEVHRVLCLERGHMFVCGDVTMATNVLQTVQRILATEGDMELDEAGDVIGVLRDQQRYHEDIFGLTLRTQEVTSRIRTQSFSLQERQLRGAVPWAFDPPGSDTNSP

B1: Nitric oxide synthase, inducible (Mus musculus), P29477 (protein)
chain: T1 sequence (whole entry)

Columns and labels:
Type in all cases: functional
[1] = biological target: T1, Nitric oxide synthase, inducible (Mus musculus); assay: (§1) Compound was evaluated for the kinetic constants for Nitric Oxide formation from oxidation by NOS II
In short: (§2)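 Recombinant purified NOS II was run in the hemoglobin assay at 37 °C in 50 mM HEPES pH 7.4 with NADPH, BH4, SOD, catalase and DTT, over varying substrate concentrations. Initial NO-formation rates gave saturation kinetics. Km (μM) and kcat (min⁻¹) were derived from Lineweaver-Burk plots, and kcat/Km is expressed in μM⁻¹ min⁻¹.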

[2] = Ratio between Km (uM) and Kcat (1/min) was determined; in short: as §2
[3] = biological target: T1, Nitric oxide synthase, inducible (Mus musculus); assay: Formation of Nitric Oxide by Nitric Oxide synthase II(% relative to NOHA)
In short: (§3)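 Purified recombinant NOS (5–50 nM) at 37 °C in 50 mM HEPES pH 7.4 with 1 mM test compound, 1 mM NADPH, 100 μM BH4, 100 U/mL SOD, 100 U/mL catalase, 12–15 μM oxyhemoglobin and 5 mM DTT. NOS I and NOS III runs also contained 1 mM CaCl2 and 10 μg/mL calmodulin. NO was read spectrophotometrically as oxyhemoglobin-to-methemoglobin conversion. Initial rates are given as % of the NOHA rate.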

[4] = biological target: T2, Nitric oxide synthase 3 (Homo sapiens); assay: Formation of Nitric Oxide by Nitric Oxide synthase III(% relative to NOHA); in short: as §3
[5] = biological target: Nitric oxide synthase 1 (Homo sapiens) (UniProt P29475); assay: Formation of Nitric Oxide by Nitric Oxide synthase I(% relative to NOHA); in short: as §3
Chain of Nitric oxide synthase 1 (Homo sapiens) (P29475 whole entry): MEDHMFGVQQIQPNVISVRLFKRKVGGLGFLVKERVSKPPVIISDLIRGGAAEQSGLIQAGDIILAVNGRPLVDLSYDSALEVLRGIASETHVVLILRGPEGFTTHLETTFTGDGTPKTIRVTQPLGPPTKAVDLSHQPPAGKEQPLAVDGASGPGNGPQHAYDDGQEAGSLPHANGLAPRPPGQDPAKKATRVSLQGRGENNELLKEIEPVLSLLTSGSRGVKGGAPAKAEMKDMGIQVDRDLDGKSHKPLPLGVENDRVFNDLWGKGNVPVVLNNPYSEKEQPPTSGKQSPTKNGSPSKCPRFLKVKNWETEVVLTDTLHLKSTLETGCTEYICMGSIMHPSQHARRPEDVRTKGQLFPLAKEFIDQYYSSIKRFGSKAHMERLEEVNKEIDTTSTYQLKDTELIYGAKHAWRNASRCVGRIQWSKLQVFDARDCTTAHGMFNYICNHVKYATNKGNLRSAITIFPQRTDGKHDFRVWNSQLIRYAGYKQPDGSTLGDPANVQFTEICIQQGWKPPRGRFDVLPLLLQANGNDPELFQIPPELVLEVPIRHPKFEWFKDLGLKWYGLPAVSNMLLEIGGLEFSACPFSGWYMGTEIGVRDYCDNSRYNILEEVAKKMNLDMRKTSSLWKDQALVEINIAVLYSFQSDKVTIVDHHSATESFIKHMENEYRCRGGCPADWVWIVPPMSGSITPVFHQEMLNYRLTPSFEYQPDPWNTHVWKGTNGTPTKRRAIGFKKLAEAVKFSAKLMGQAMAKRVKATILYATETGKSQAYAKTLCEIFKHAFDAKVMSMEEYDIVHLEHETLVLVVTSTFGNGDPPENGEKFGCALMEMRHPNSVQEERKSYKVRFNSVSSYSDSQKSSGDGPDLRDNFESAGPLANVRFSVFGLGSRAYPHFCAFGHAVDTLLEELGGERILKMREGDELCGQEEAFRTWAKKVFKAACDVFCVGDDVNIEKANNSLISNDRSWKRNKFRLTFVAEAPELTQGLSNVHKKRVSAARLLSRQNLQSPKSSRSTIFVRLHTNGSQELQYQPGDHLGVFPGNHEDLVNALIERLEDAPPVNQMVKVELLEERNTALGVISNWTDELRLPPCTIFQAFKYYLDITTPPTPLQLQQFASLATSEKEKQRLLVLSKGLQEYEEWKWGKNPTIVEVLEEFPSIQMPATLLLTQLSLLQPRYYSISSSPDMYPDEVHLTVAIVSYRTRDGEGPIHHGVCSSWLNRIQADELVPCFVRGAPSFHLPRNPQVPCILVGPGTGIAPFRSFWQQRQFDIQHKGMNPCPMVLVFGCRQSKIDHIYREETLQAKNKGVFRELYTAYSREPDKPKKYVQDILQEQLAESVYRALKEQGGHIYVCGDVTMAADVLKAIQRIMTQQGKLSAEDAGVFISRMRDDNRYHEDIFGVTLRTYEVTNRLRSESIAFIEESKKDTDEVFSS

[6] = substrate: N/C(=N/CCCC(N)C(=O)O)NO; assay: as §1; in short: as §2
[7] = substrate: CCCCN/C(N)=N/O; assay: as §1; in short: as §2
[8] = substrate: N=C(NO)Nc1ccc(Cl)cc1; assay: as §1; in short: as §2
[9] = substrate: CCCCC/N=C(/N)NO; assay: as §1; in short: as §2
[10] = substrate: N/C(=N/CCCCC(N)C(=O)O)NO; assay: as §1; in short: as §2

Molecule | k cat [1] [s⁻¹] | k cat/Km [2] [M⁻¹ s⁻¹] | Initial rates [3] | Initial rates [4] | Initial rates [5] | Km [6] [µM] | Km [7] [µM] | Km [8] [µM] | Km [9] [µM] | Km [10] [µM]
N=C(NO)Nc1ccc(Cl)cc1 | 1.67 | 3330 |  |  |  |  |  |  |  | 
NC(=NCCC(N)C(=O)O)NO (stereo unspecified) |  |  | < 0.5 | < 0.5 | < 0.5 |  |  |  |  | 
N/C(=N/CCCCC(=O)O)NO |  |  | 1 | 2 | < 0.5 |  |  |  |  | 
CCCCCC/N=C(/N)NO |  |  | 1 | < 0.5 | 2 |  |  |  |  | 
N/C(=N/CCCCC(N)C(=O)O)NO (stereo unspecified) | 6.83 | 46700 | 55 | 70 | 82 |  |  |  |  | 
N/C(=N/CC(N)C(=O)O)NO (stereo unspecified) |  |  | < 0.5 | < 0.5 | < 0.5 |  |  |  |  | 
NC(=NCCCC(=O)O)NO |  |  | < 0.5 | < 0.5 | < 0.5 |  |  |  |  | 
CCCCC/N=C(/N)NO | 4.67 | 15000 | 25 | < 0.5 | 34 |  |  |  |  | 
CCC/N=C(/N)NO |  |  | 15 | 41 | 36 |  |  |  |  | 
NCCCC/N=C(/N)NO |  |  | 8 | < 0.5 | 2 |  |  |  |  | 
NCCCN/C(N)=N/O |  |  | < 0.5 | < 0.5 | < 0.5 |  |  |  |  | 
N/C(=N/CCCC(N)C(=O)O)NO (stereo unspecified) | 8 | 200000 | 100 | 100 | 100 |  |  |  |  | 
CCCCN/C(N)=N/O | 5.33 | 96700 | 68 | 41 | 65 |  |  |  |  | 
B1 |  |  |  |  |  | 40 | 55 | 500 | 310 | 146
